Data from ChEMBL document CHEMBL3108749, “Discovery of a non-estrogenic irreversible inhibitor of 17β-hydroxysteroid dehydrogenase type 1 from 3-substituted-16β-(m-carbamoylbenzyl)-estradiol derivatives” (J Med Chem, 2014).

Columns and labels:
[1] = test system: MCF7; test: Cytotoxicity against human estrogen-starved estrogen-sensitive MCF7 cells assessed as cell growth at 1 uM after 7 days by MTS assay relative to control; assay type: functional; settings: MCF7, 168 h, read-out: Activity
In short: (§1)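 MCF-7 (DMEM-F12) or T-47D (RPMI) cells are kept in medium with insulin (50 ng/mL) and 5% dextran-coated charcoal-treated FBS, seeded at 3000 cells/well. After 48 h, medium is replaced with medium containing compound, renewed every two days, and cells grow seven days. Growth is read by CellTiter 96 aqueous (MTS) assay as % proliferation vs basal control (0%). Scored −/+/++/+++ bands.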

[2] = test system: MCF7; test: Cytotoxicity against human estrogen-starved estrogen-sensitive MCF7 cells assessed as cell growth at 0.1 uM after 7 days by MTS assay relative to control; assay type: functional; settings: MCF7, 168 h, read-out: Activity; in short: as §1
[3] = biological target: T1, 17-beta-hydroxysteroid dehydrogenase type 1 (Homo sapiens) (UniProt P14061); test: Inhibition of 17-beta HSD1 in human T47D cells assessed as transformation of [14C]E1 to [14C]E2 at 0.1 uM after 24 hrs by thin layer chromatography; assay type: cell-based
T1 sequence (whole entry): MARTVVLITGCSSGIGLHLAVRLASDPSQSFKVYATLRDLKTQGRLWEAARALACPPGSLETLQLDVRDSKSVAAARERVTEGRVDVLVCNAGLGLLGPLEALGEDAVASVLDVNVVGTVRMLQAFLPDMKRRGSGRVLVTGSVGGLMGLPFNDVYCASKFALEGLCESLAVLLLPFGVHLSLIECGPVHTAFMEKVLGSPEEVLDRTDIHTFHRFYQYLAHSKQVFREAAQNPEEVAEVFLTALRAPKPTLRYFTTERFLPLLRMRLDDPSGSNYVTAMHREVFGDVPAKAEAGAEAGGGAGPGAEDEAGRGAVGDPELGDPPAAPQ
In short: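 T-47D cells (endogenous 17β-HSD1) are seeded at 3000 cells/well in RPMI with insulin (50 ng/mL) and 5% charcoal-stripped FBS. After 24 h, compound (from EtOH stock, 0.1 μM final) is added with [14C]-E1 (60 nM) for 24 h. Steroids are extracted into diethyl ether, separated by silica TLC (toluene/acetone 4:1) and quantified. Mean ± SD of ≥2 independent experiments in triplicate.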

SMILES | percent proliferation above basal control at 1 µM [1] [%] | percent proliferation above basal control at 0.1 µM [2] [%] | inhibition [3] [%]
C[C@]12CC[C@@H]3c4ccc(C(=O)O)cc4CC[C@H]3[C@@H]1C[C@H](Cc1cccc(C(N)=O)c1)[C@@H]2O | > 30 | 5 | 3
CNC(=O)Cc1ccc2c(c1)CC[C@@H]1[C@@H]2CC[C@]2(C)[C@@H](O)[C@@H](Cc3cccc(C(N)=O)c3)C[C@@H]12 | 0 | 0 | 11
C[C@]12CC[C@@H]3c4ccc(B(O)O)cc4CC[C@H]3[C@@H]1C[C@H](Cc1cccc(C(N)=O)c1)[C@@H]2O | > 30 | > 30 | 36
C[C@]12CC[C@@H]3c4ccc(CO)cc4CC[C@H]3[C@@H]1C[C@H](Cc1cccc(C(N)=O)c1)[C@@H]2O | 5 | 0 | –
C[C@]12CC[C@@H]3c4ccc(CCO)cc4CC[C@H]3[C@@H]1C[C@H](Cc1cccc(C(N)=O)c1)[C@@H]2O | 5 | 5 | 18
C[C@]12CC[C@@H]3c4ccc(F)cc4CC[C@H]3[C@@H]1C[C@H](Cc1cccc(C(N)=O)c1)[C@@H]2O | 5 | 0 | 10
C[C@]12CC[C@@H]3c4ccc(N)cc4CC[C@H]3[C@@H]1C[C@H](Cc1cccc(C(N)=O)c1)[C@@H]2O | 5 | 0 | 31
CCc1ccc2c(c1)CC[C@@H]1[C@@H]2CC[C@]2(C)[C@@H](O)[C@@H](Cc3cccc(C(N)=O)c3)C[C@@H]12 | 0 | 0 | 6
CCCN(CC)C(=O)c1ccc2c(c1)CC[C@@H]1[C@@H]2CC[C@]2(C)[C@@H](O)[C@@H](Cc3cccc(C(N)=O)c3)C[C@@H]12 | 0 | 0 | 10
C[C@]12CC[C@@H]3c4ccc(CN)cc4CC[C@H]3[C@@H]1C[C@H](Cc1cccc(C(N)=O)c1)[C@@H]2O | > 30 | > 30 | 44
C[C@]12CC[C@@H]3c4ccc(CC(=O)O)cc4CC[C@H]3[C@@H]1C[C@H](Cc1cccc(C(N)=O)c1)[C@@H]2O | 5 | 0 | 7
CCCN(CC)Cc1ccc2c(c1)CC[C@@H]1[C@@H]2CC[C@]2(C)[C@@H](O)[C@@H](Cc3cccc(C(N)=O)c3)C[C@@H]12 | 0 | 0 | 14
C[C@]12CC[C@@H]3c4ccc(C(N)=O)cc4CC[C@H]3[C@@H]1C[C@H](Cc1cccc(C(N)=O)c1)[C@@H]2O | 15 | 0 | 2
CN(C)C(=O)c1ccc2c(c1)CC[C@@H]1[C@@H]2CC[C@]2(C)[C@@H](O)[C@@H](Cc3cccc(C(N)=O)c3)C[C@@H]12 | 15 | 5 | 1
C[C@]12CC[C@@H]3c4ccc(C(=O)N5CCCC5)cc4CC[C@H]3[C@@H]1C[C@H](Cc1cccc(C(N)=O)c1)[C@@H]2O | 0 | 0 | 3
C[C@]12CC[C@@H]3c4ccc(CN5CCCC5)cc4CC[C@H]3[C@@H]1C[C@H](Cc1cccc(C(N)=O)c1)[C@@H]2O | 5 | 0 | 10
